≈ marks a conversion by molar mass, not a printed value.
Experiments:
Staphylococcus aureus [1] = test: Antibacterial activity against methicillin-susceptible Staphylococcus aureus after 24 hrs by broth microdilution method; format: functional
Method in brief: (§1)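 Broth microdilution per CLSI in cation-adjusted Mueller-Hinton II broth, final inoculum approximately 5 × 10^5 CFU/ml. Plates were incubated aerobically at 35 to 37°C for 24 h. MIC was the lowest concentration giving no visible growth. Reserpine, where used, was at a final concentration of 20 μg/ml.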

Enterococcus faecalis = test: Antibacterial activity against Enterococcus faecalis; format: functional
Method in brief: (§2)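 Aerobic isolates run by CLSI broth microdilution in cation-adjusted Mueller-Hinton II broth (streptococci plus 2–5% lysed horse blood), about 5 × 10^5 CFU/ml final; 24 h at 35–37°C aerobically; MIC read as lowest concentration without visible growth.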

Enterococcus faecium = test: Antibacterial activity against Enterococcus faecium; format: functional; method in brief: as §2
Streptococcus pyogenes = test: Antibacterial activity against Streptococcus pyogenes; format: functional; method in brief: as §2
[2] = Cmax in mouse at 20 mg/kg, sc; format: ADME, organism-based; design: dose 20 mg/kg, route subcutaneous; conditions: in vivo
Method in brief: (§3)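 Fasted mice given one subcutaneous dose (20 or 50 mg/kg); blood taken from groups of three at 0.08, 0.25, 0.5, 1, 2, 4, 8, 24 h. Plasma protein-precipitated with cold acetonitrile plus internal standard, LC-MS/MS (C8, positive ESI, SRM); calibration 5–15,000 ng/ml. Noncompartmental analysis of mean concentrations; AUC to last quantifiable point by linear trapezoidal rule.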

[3] = Cmax in mouse at 50 mg/kg, sc; format: ADME, organism-based; design: dose 50 mg/kg, route subcutaneous; conditions: in vivo; method in brief: as §3
[4] = AUC (0-24 hrs) in mouse at 20 mg/kg, sc; format: ADME, organism-based; design: time < 24 hr, dose 20 mg/kg, route subcutaneous; conditions: plasma; method in brief: as §3
[5] = AUC (0-24 hrs) in mouse at 50 mg/kg, sc; format: ADME, organism-based; design: time < 24 hr, dose 50 mg/kg, route subcutaneous; conditions: plasma; method in brief: as §3
[6] = Plasma half life in mouse at 20 mg/kg, sc; format: ADME, organism-based; design: dose 20 mg/kg, route subcutaneous
[7] = Plasma half life in mouse at 50 mg/kg, sc; format: ADME, organism-based; design: dose 50 mg/kg, route subcutaneous
[8] = Tmax in mouse at 20 mg/kg, sc; format: ADME, organism-based; design: dose 20 mg/kg, route subcutaneous; conditions: in vivo; method in brief: as §3
[9] = Tmax in mouse at 50 mg/kg, sc; format: ADME, organism-based; design: dose 50 mg/kg, route subcutaneous; conditions: in vivo; method in brief: as §3
Staphylococcus aureus [10] = test: Antibacterial activity against methicillin-resistant Staphylococcus aureus after 24 hrs by broth microdilution method; format: functional; method in brief: as §1
Streptococcus pneumoniae = test: Antibacterial activity against Streptococcus pneumoniae by agar dilution method; format: functional
Streptococcus viridans = test: Antibacterial activity against Streptococcus viridans after 24 hrs by broth microdilution method; format: functional
Method in brief: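 CLSI broth microdilution in cation-adjusted Mueller-Hinton II broth, final inoculum about 5 × 10^5 CFU/ml for most strains; streptococci supplemented with 2–5% lysed horse blood, H. influenzae in Haemophilus test medium. Aerobic incubation at 35–37°C for 24 h; MIC = lowest concentration with no visible growth.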

Staphylococcus aureus [11] = test: Antibacterial activity against ethidium bromide-resistant Staphylococcus aureus BSA678 after 24 hrs by broth microdilution method; format: functional; conditions: BSA678, 24 h; method in brief: as §1
Staphylococcus aureus [12] = test: Effect on cellular viability of methicillin-sensitive Staphylococcus aureus ATCC 29213 by measuring the time required for recovery at 10 times MIC after 1 hr; format: functional
Method in brief: (§4)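 S. aureus in log phase, approximately 2–4 × 10^7 CFU/ml in CAMHB, was exposed to 10× MIC for 1 h at 35 to 37°C with shaking, then diluted 1:1,000 into prewarmed CAMHB. Viable counts were taken hourly for 4 to 8 h. PAE = T − C, the time to a 1-log10 rise, treated versus untreated. Mean of two independent experiments.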

Staphylococcus aureus [13] = test: Effect on cellular viability of methicillin-resistant Staphylococcus aureus Mu50 at 10 times MIC by measuring the time required for recovery at 10 times MIC after 1 hr; format: functional; method in brief: as §4
Staphylococcus aureus [14] = test: Antibacterial activity against ethidium bromide-resistant Staphylococcus aureus Mu50 after 24 hrs by broth microdilution method; format: functional; conditions: Mu50, 24 h; method in brief: as §1
Staphylococcus aureus [15] = test: Antibacterial activity against […] Staphylococcus aureus ATCC 29213 after 24 hrs by broth microdilution method; format: functional; conditions: ATCC 29213, 24 h; method in brief: as §1
Staphylococcus aureus [16] = test: Antibacterial activity against ethidium bromide-resistant Staphylococcus aureus BSA643 after 24 hrs by broth microdilution method; format: functional; conditions: BSA643, 24 h; method in brief: as §1
Staphylococcus aureus [17] = test: microbe, parasite or virus in culture; conditions: Mu50
Staphylococcus aureus [18] = test: Antibacterial activity in CD1 mouse inoculated with methicillin-sensitive Staphylococcus aureus ATCC 13709 in thigh assessed as reduction of CFU/thigh at 10 mg/kg, sc after 4 hrs; format: functional; conditions: route subcutaneous
Method in brief: (§5)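 Female CD-1 mice (19 to 28 g) were made neutropenic with cyclophosphamide 150 mg/kg i.p. at 4 days and 1 day before infection. Each thigh was injected i.m. with 0.1 ml of S. aureus suspension. A single s.c. dose was given 2 h postinfection, in groups of three mice. Thighs were homogenized in PBS and plated on trypticase soy agar overnight at 37°C. CFU/thigh was compared with controls at the time of treatment.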

Staphylococcus aureus [19] = test: Antibacterial activity in CD1 mouse inoculated with methicillin-sensitive Staphylococcus aureus ATCC 13709 in thigh assessed as reduction of bacterial population at 10 mg/kg, sc after 24 hrs; format: functional; conditions: route subcutaneous; method in brief: as §5
Staphylococcus aureus [20] = test: Antibacterial activity in CD1 mouse inoculated with methicillin-resistant Staphylococcus aureus ATCC 33591 in thigh assessed as reduction of bacterial population at 10 mg/kg, sc after 4 hrs; format: functional; conditions: route subcutaneous; method in brief: as §5
Staphylococcus aureus [21] = test: Antibacterial activity in CD1 mouse inoculated with methicillin-resistant Staphylococcus aureus ATCC 33591 in thigh assessed as reduction of bacterial population at 10 mg/kg, sc after 6 hrs; format: functional; conditions: route subcutaneous; method in brief: as §5
Staphylococcus aureus [22] = test: Antibacterial activity in CD1 mouse inoculated with methicillin-resistant Staphylococcus aureus ATCC 33591 in thigh assessed as reduction of bacterial population at 10 mg/kg, sc after 8 hrs; format: functional; conditions: route subcutaneous; method in brief: as §5
Staphylococcus aureus [23] = test: Antibacterial activity in CD1 mouse inoculated with methicillin-resistant Staphylococcus aureus ATCC 33591 in thigh assessed as reduction of bacterial population at 10 mg/kg, sc after 24 hrs; format: functional; conditions: route subcutaneous; method in brief: as §5

Row | SMILES | MIC50 (Staphylococcus aureus [1]) [µg/mL] | MIC90 (Staphylococcus aureus [1]) [µg/mL] | MIC50 (Enterococcus faecalis) [µg/mL] | MIC90 (Enterococcus faecalis) [µg/mL] | MIC50 (Enterococcus faecium) [µg/mL] | MIC90 (Enterococcus faecium) [µg/mL] | MIC50 (Staphylococcus aureus [10]) [µg/mL] | MIC90 (Staphylococcus aureus [10]) [µg/mL] | MIC50 (Streptococcus pneumoniae) [µg/mL] | MIC90 (Streptococcus pneumoniae) [µg/mL] | MIC50 (Streptococcus viridans) [µg/mL] | MIC90 (Streptococcus viridans) [µg/mL] | other results
1 | CC(=O)NCC1CN(c2ccc(N3CCOCC3)c(F)c2)C(=O)O1 (single isomer, unassigned) [LINEZOLID] | 2 (≈ 5.93 µM) | 2 (≈ 5.93 µM) | 2 (≈ 5.93 µM) | > 16 | 2 (≈ 5.93 µM) | 2 (≈ 5.93 µM) | 2 (≈ 5.93 µM) | 2 (≈ 5.93 µM) | 1 (≈ 2.96 µM) | 1 (≈ 2.96 µM) | 1 (≈ 2.96 µM) | 1 (≈ 2.96 µM) | MIC50 (Streptococcus pyogenes): 1 µg/mL (≈ 2.96 µM); MIC90 (Streptococcus pyogenes): 1 µg/mL (≈ 2.96 µM); Cmax [2]: 12200 ng/mL; Cmax [3]: 25500 ng/mL; AUC(0-t) at 24 h [4]: 29100 ng·h/mL; AUC(0-t) at 24 h [5]: 112000 ng·h/mL; half-life [6]: 1.17 h; half-life [7]: 2.18 h; Tmax [8]: 0.5 h; Tmax [9]: 1 h
2 | COc1c(N2C[C@@H]3CCCN[C@@H]3C2)c(F)cc2c(=O)c(C(=O)O)cn(C3CC3)c12 [MOXIFLOXACIN] | – | – | – | – | – | – | – | – | – | – | – | – | MIC (Staphylococcus aureus [11]): > 64 µg/mL; Post anitbiotic effect (Staphylococcus aureus [12]): 1.6 h; Post anitbiotic effect (Staphylococcus aureus [13]): 1.5 h; MIC (Staphylococcus aureus [14]): 4 µg/mL (≈ 9.96 µM); MIC (Staphylococcus aureus [15]): 0.06 µg/mL (≈ 0.149 µM); MIC (Staphylococcus aureus [16]): 16 µg/mL (≈ 39.9 µM); MIC (Staphylococcus aureus [17]): 64 µg/mL (≈ 159 µM)
3 | CN[C@H](CC(C)C)C(=O)N[C@H]1C(=O)N[C@@H](CC(N)=O)C(=O)N[C@H]2C(=O)N[C@H]3C(=O)N[C@H](C(=O)N[C@H](C(=O)O)c4cc(O)cc(O)c4-c4cc3ccc4O)[C@H](O)c3ccc(c(Cl)c3)Oc3cc2cc(c3O[C@@H]2O[C@H](CO)[C@@H](O)[C@H](O)[C@H]2O[C@H]2C[C@](C)(N)[C@H](O)[C@H](C)O2)Oc2ccc(cc2Cl)[C@H]1O [VANCOMYCIN] | 1 (≈ 0.69 µM) | 2 (≈ 1.38 µM) | 2 (≈ 1.38 µM) | > 32 | > 32 | > 32 | 1 (≈ 0.69 µM) | 8 (≈ 5.52 µM) | 0.5 (≈ 0.345 µM) | 0.5 (≈ 0.345 µM) | 0.5 (≈ 0.345 µM) | 1 (≈ 0.69 µM) | CFU/ml (Staphylococcus aureus [18]): 0.31; CFU/ml (Staphylococcus aureus [19]): 1.37; CFU/ml (Staphylococcus aureus [20]): 0.32; CFU/ml (Staphylococcus aureus [21]): 0.49; CFU/ml (Staphylococcus aureus [22]): 0.58; CFU/ml (Staphylococcus aureus [23]): 0.31

— ChEMBL document CHEMBL1147099, “In vitro and in vivo antibacterial activities of heteroaryl isothiazolones against resistant gram-positive pathogens” (Antimicrob Agents Chemother, 2007)
